Data taken from ChEMBL document CHEMBL1125444 (J Med Chem, 1992).

Legend:
[1] = target: T1, Serotonin 3 (5-HT3) receptor (Rattus norvegicus, UniProt P35563+Q9JJ16); experiment: Inhibition of [3H]GR-65630 binding to 5-hydroxytryptamine 3 receptor; format: protein-complex assay
T1 sequence (P35563 whole entry): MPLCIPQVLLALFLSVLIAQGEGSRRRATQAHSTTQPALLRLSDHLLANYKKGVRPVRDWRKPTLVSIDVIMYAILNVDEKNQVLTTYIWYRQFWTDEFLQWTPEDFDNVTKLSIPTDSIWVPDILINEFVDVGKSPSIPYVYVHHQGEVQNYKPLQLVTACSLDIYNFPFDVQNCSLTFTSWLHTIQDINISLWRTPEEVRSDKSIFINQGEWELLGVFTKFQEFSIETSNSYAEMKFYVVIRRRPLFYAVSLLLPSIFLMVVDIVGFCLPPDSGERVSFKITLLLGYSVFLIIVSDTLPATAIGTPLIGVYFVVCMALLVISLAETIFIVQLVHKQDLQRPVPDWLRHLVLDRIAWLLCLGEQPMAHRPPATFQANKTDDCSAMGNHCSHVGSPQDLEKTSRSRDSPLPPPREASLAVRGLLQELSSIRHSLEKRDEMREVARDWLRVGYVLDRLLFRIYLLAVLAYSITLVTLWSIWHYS
T1 sequence (Q9JJ16 whole entry): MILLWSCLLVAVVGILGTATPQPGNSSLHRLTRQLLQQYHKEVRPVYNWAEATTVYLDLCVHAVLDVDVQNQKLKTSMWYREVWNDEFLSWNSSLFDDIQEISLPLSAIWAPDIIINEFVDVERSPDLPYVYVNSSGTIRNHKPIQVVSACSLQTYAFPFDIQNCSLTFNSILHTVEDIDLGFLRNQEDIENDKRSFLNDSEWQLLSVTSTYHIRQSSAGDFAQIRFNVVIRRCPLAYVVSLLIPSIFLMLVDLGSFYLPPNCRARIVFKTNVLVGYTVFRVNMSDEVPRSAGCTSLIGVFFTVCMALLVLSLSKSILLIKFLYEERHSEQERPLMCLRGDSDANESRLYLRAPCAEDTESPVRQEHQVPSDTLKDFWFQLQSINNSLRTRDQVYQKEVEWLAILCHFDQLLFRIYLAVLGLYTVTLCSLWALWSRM

[2] = target: 5-hydroxytryptamine receptor 4 (Rattus norvegicus) (UniProt Q62758); experiment: Relaxation of carbachol induced contractions of rat tunica muscularis mucosae
Chain of 5-hydroxytryptamine receptor 4 (Rattus norvegicus) (Q62758 whole entry): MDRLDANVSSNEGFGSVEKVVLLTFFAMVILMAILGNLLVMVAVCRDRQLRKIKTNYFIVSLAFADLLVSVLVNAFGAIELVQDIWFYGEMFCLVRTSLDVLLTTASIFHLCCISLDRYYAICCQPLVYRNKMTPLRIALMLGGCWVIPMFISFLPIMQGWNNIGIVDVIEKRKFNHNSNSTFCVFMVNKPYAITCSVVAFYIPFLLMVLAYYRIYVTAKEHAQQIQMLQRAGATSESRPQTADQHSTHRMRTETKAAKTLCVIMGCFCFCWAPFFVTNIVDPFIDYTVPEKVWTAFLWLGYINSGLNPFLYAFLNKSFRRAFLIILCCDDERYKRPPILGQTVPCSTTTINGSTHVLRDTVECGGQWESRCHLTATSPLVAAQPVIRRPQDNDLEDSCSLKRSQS
Method in brief: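 Rat esophagus tunica muscularis mucosae strips, equilibrated 30 min, then contracted isometrically with carbachol (3 μM) to a stable tonic plateau within 20 min. Test agent added cumulatively to relax the strip. Buffer held corticosterone acetate (30 μM), fluoxetine (1 μM) and pargyline (10 μM).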

D(2) dopamine receptor = D(2) dopamine receptor (Rattus norvegicus, UniProt P61169); experiment: The ability to inhibit [3H]domperidone binding to dopamine receptor D2 in rat striata
Chain of D(2) dopamine receptor (P61169 whole entry): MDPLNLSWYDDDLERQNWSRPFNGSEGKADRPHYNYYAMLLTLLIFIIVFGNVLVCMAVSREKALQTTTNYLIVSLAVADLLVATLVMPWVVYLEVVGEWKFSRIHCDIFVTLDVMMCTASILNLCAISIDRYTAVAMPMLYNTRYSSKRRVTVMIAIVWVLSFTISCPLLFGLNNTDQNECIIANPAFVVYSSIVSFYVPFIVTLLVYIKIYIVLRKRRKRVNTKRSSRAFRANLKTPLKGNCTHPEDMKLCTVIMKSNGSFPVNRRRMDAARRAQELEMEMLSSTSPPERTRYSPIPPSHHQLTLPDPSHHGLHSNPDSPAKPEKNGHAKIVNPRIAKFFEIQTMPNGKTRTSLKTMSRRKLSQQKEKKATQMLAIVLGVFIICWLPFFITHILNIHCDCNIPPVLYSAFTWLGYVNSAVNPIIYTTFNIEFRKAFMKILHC

[3] = %E relative to serotonin is 100%; format: functional
[4] = target: Serotonin 2 (5-HT2) receptor (Rattus norvegicus, UniProt P30994+P08909+P14842); experiment: The ability to inhibit [3H]ketanserin binding to 5-hydroxytryptamine 2 receptor in rat whole brain
Adrenergic receptor beta = Adrenergic receptor beta (Rattus norvegicus, UniProt P18090+P10608+P26255); experiment: The ability to inhibit [3H]dihydroalprenolol prenolol binding to Beta adrenergic receptor in rat whole brain
[5] = target: Serotonin 1 (5-HT1) receptor (Rattus norvegicus, UniProt P28564+P30940+P19327+P28565); experiment: The ability to inhibit [3H]5-HT binding to 5-hydroxytryptamine 1 receptor in rat cortex
[6] = target: T1, Serotonin 3 (5-HT3) receptor; experiment: The ability to inhibit [3H]GR-65630 binding to 5-hydroxytryptamine 3 receptor in rat brain cortices; format: tissue-based
Method in brief: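 Membranes from male rat brain cortices incubated with [3H]GR65630 (0.2 nM) as radioligand.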

[7] = target: T2, Adrenergic receptor alpha-2 (Rattus norvegicus, UniProt P22086+P19328+P22909); experiment: The ability to inhibit [3H]rauwolscine binding to alpha-2 adrenergic receptor in rat cortex
T2 sequence (P22086 whole entry): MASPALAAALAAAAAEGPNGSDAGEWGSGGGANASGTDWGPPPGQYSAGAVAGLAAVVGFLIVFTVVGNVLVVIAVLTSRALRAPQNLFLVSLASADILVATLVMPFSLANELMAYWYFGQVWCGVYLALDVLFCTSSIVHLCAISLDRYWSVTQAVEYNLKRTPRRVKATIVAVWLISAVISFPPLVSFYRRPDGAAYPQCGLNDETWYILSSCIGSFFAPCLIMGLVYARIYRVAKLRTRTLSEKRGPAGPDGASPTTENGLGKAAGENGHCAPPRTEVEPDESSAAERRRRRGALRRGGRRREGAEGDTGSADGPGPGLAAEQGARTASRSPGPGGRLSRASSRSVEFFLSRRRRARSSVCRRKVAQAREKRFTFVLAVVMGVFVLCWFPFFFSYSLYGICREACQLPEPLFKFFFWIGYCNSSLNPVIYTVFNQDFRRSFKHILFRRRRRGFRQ
T2 sequence (P19328 whole entry): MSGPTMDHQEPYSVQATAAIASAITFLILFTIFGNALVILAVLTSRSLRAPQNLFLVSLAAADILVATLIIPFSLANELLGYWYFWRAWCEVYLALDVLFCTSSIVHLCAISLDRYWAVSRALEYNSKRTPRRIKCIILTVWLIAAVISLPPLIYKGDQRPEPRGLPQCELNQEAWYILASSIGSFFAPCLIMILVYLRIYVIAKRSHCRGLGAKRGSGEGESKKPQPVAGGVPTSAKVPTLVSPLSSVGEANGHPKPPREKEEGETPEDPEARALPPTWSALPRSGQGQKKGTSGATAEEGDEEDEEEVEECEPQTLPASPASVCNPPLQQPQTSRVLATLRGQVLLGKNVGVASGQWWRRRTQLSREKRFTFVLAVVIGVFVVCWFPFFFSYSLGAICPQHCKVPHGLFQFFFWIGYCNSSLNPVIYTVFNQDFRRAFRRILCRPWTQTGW
T2 sequence (P22909 whole entry): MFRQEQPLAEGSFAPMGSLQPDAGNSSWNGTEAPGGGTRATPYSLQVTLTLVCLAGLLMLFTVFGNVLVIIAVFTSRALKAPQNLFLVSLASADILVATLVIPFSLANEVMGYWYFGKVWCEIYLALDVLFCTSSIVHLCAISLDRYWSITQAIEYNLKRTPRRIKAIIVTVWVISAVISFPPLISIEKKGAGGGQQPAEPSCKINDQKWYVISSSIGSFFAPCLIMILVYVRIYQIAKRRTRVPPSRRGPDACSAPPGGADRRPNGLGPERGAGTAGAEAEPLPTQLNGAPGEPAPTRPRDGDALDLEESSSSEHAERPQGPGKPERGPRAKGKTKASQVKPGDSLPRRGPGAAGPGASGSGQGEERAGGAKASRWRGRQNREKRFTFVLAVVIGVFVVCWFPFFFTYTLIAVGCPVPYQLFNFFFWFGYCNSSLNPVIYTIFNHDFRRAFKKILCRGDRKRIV

D(1A) dopamine receptor = D(1A) dopamine receptor (Rattus norvegicus, UniProt P18901); experiment: The ability to inhibit [3H]-SCH- 23390 binding to Dopamine receptor D1 in rat striata
Chain of D(1A) dopamine receptor (P18901 whole entry): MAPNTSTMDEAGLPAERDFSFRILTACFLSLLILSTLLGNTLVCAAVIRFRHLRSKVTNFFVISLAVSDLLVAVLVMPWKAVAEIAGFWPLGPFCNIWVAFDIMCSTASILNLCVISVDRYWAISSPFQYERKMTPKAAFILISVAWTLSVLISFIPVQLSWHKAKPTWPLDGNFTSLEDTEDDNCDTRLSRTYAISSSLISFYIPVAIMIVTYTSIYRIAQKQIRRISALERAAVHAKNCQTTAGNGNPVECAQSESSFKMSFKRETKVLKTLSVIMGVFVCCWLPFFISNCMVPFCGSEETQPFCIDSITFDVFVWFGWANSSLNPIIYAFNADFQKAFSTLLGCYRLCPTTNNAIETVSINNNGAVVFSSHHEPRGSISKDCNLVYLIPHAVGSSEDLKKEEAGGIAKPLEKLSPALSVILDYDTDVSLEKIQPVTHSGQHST

[8] = target: T3, Alpha-1A adrenergic receptor (Rattus norvegicus, UniProt P43140); experiment: The ability to inhibit [3H]prazosin binding to Alpha-1 adrenergic receptor in rat whole brain
T3 sequence (P43140 whole entry): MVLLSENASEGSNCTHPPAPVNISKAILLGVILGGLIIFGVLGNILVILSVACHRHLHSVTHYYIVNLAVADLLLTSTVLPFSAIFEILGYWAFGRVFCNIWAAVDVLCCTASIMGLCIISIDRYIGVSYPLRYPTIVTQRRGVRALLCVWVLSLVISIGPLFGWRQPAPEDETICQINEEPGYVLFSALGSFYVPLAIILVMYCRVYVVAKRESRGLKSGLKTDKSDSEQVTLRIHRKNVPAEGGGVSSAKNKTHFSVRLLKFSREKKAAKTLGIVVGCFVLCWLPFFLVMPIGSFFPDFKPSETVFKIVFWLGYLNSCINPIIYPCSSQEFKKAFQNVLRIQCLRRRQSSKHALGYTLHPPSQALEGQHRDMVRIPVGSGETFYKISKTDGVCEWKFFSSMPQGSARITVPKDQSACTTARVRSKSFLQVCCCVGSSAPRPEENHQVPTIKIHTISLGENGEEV

SMILES: O=C(NC1CCN2CCCC12)c1ccccc1 (centres undefined)
- Ki [1]: > 200 nM
- ED50 [2]: > 10000 nM

SMILES: CCN(CC)CCNC(=O)c1cc(Cl)c(N)cc1OC [METOCLOPRAMIDE]
- Ki [1]: 240 nM
- ED50 [2]: 24100 nM

SMILES: COc1cc(N)c(Cl)cc1C(=O)NC1CCN2CCCC12 (stereo in doubt; 1J) [listing 1 of 2 here]
- Ki [1]: 96 nM

SMILES: CCOc1cc(N)c(Cl)cc1C(=O)NC1CCN2CCCC12 (stereo in doubt; 1G) [listing 1 of 2 here]
- ED50 [2]: 2270 nM

SMILES: CC(C)n1c(=O)n(C(=O)CC2CC3CCC(C2)N3C)c2ccccc21 (centres undefined)
- Ki (D(2) dopamine receptor): > 10000 nM
- E [3]: > 111%
- ED50 [2]: 40.2 nM
- Ki [4]: > 10000 nM
- Ki (Adrenergic receptor beta): > 10000 nM
- Ki [5]: > 10000 nM
- Ki [6]: > 10000 nM
- Ki [7]: > 10000 nM
- Ki (D(1A) dopamine receptor): > 10000 nM
- Ki [8]: > 10000 nM

SMILES: COc1cc(N)c(Cl)cc1C(=O)NC[C@@H]1CCN2CCC[C@@H]12 (relative stereo)
- Ki [1]: 152 nM
- Ki (D(2) dopamine receptor): > 10000 nM
- E [3]: 93%
- ED50 [2]: 23 nM
- Ki [4]: > 10000 nM
- Ki (Adrenergic receptor beta): > 10000 nM
- Ki [5]: > 10000 nM
- Ki [7]: > 10000 nM
- Ki (D(1A) dopamine receptor): > 10000 nM
- Ki [8]: > 10000 nM

SMILES: COc1cc(N)c(Cl)cc1C(=O)NC1CCN2CCCC12 (stereo in doubt; 1F) [listing 1 of 2 here]
- ED50 [2]: 187 nM

SMILES: COc1cc(N)c(Cl)cc1C(=O)NCC1CCN2CCCC12 (stereo in doubt; 1E) [listing 1 of 2 here]
- Ki [1]: 278 nM

SMILES: COc1cc(N)c(Cl)cc1C(=O)NCC1CCN2CCCC12 (stereo in doubt; 1A) [listing 1 of 2 here]
- Ki [1]: 104 nM

SMILES: NCCc1c[nH]c2ccc(O)cc12
- ED50 [2]: 16 nM

SMILES: COc1cc(N)c(Cl)cc1C(=O)NC1CCN2CCCC12 (stereo in doubt; 1J) [listing 2 of 2 here]
- ED50 [2]: 3450 nM

SMILES: COc1cc(N)c(Cl)cc1C(=O)N[C@H]1CN2CCC1CC2 [(R)ZACOPRIDE]
- Ki [1]: 8 nM
- Ki (D(2) dopamine receptor): > 10000 nM
- E [3]: 96%
- ED50 [2]: 505 nM
- Ki [4]: 415 nM
- Ki (Adrenergic receptor beta): > 10000 nM
- Ki [5]: > 10000 nM
- Ki [7]: > 10000 nM
- Ki (D(1A) dopamine receptor): > 10000 nM
- Ki [8]: > 10000 nM

SMILES: COc1cc(N)c(Cl)cc1C(=O)NC[C@H]1CCN2CCC[C@H]12
- Ki [1]: 66 nM
- ED50 [2]: 323 nM

SMILES: COc1cc(N)c(Cl)cc1C(=O)NC1CCN(CCCOc2ccc(F)cc2)CC1OC (centres undefined) [CISAPRIDE]
- E [3]: 105%
- ED50 [2]: 54.7 nM
- Ki (Adrenergic receptor beta): > 10000 nM
- Ki [5]: > 10000 nM
- Ki (D(1A) dopamine receptor): 1700 nM
- Ki [8]: 30 nM

SMILES: CCOc1cc(N)c(Cl)cc1C(=O)NC1CCN2CCCC12 (stereo in doubt; 1G) [listing 2 of 2 here]
- Ki [1]: 8 nM

SMILES: COc1cc(N)c(Cl)cc1C(=O)NCC1CCN2CCCC12 (stereo in doubt; 1A) [listing 2 of 2 here]
- ED50 [2]: 64 nM

SMILES: COc1cc(N)c(Cl)cc1C(=O)NC1CCN2CCCC12 (stereo in doubt; 1F) [listing 2 of 2 here]
- Ki [1]: 14 nM

SMILES: CCOc1cc(N)c(Cl)cc1C(=O)NC1CCN2CCCC12 (stereo in doubt; 1K) [listing 1 of 2 here]
- ED50 [2]: > 10000 nM

SMILES: CCOc1cc(N)c(Cl)cc1C(=O)NCC1CCN2CCCC12 (centres undefined)
- Ki [1]: 25 nM
- ED50 [2]: 1380 nM

SMILES: COc1cc(N)c(Cl)cc1C(=O)NCC1CCN2CCCC12 (stereo in doubt; 1E) [listing 2 of 2 here]
- ED50 [2]: 280 nM

SMILES: CCOc1cc(N)c(Cl)cc1C(=O)NC1CCN2CCCC12 (stereo in doubt; 1K) [listing 2 of 2 here]
- Ki [1]: 99 nM

SMILES: COc1cc(N)c(Cl)cc1C(=O)NC1CCN2CCCC1C2 (centres undefined) [RENZAPRIDE]
- Ki (D(2) dopamine receptor): > 10000 nM
- E [3]: 98%
- ED50 [2]: 44 nM
- Ki (Adrenergic receptor beta): > 10000 nM
- Ki [7]: > 10000 nM
- Ki (D(1A) dopamine receptor): > 10000 nM
- Ki [8]: > 10000 nM
